Test results: ChEMBL document CHEMBL1806356, “Synthesis, characterization and antimicrobial studies of some new pyrazole incorporated imidazole derivatives” (Eur J Med Chem, 2011)

Tests used:
Candida albicans [1] = assay: Antifungal activity against Candida albicans at 500 ug/ml after 72 hrs by agar diffusion method; assay type: functional; conditions: read-out: DIZ
How it was run: (§1)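 Fungal spores were suspended in normal saline (one loopful in 3 mL) and lawned on agar plates. Wells were punched with a sterile cork borer and loaded with test compound in DMSO at the different concentrations. A DMSO solvent control was included. Petri dishes were prepared in triplicate and held at 25 °C for 72 h.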

Candida albicans [2] = assay: Antifungal activity against Candida albicans at 1000 ug/ml after 72 hrs by agar diffusion method by agar diffusion method; assay type: functional; conditions: read-out: DIZ; how it was run: as §1
Staphylococcus aureus [3] = assay: Antibacterial activity against Staphylococcus aureus assessed as zone of inhibition at 1000 ug/ml after 24 hrs by agar diffusion method; assay type: functional; conditions: read-out: IZ
How it was run: (§2)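 Well diffusion on Mueller-Hinton agar seeded with 24 h old bacterial cultures. Test compounds were dissolved in DMSO at 1 and 0.5 mg/mL and added to labeled wells. Plates were incubated 24 h at 37 °C. The inhibition zone around each well was measured in mm. Triplicate experiments, standard deviation calculated.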

Nannizzia gypsea [4] = assay: Antifungal activity against Microsporum gypseum at 1000 ug/ml after 72 hrs by agar diffusion method; assay type: functional; conditions: read-out: DIZ; how it was run: as §1
Clostridium perfringens [5] = assay: Antibacterial activity against Clostridium perfringens assessed as zone of inhibition at 1000 ug/ml after 24 hrs by agar diffusion method; assay type: functional; conditions: read-out: IZ
How it was run: (§3)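 Well diffusion on Mueller-Hinton agar seeded with 24 h old cultures. Compounds dissolved in DMSO at 1 and 0.5 mg/mL and added to wells punched with a sterile cork borer, with a DMSO-only control. Plates incubated 24 h at 37 °C. Read-out was the inhibition zone in mm, run in triplicate, standard deviation calculated.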

Trichophyton rubrum [6] = assay: Antifungal activity against Trichophyton rubrum at 1000 ug/ml after 72 hrs by agar diffusion method; assay type: functional; conditions: read-out: DIZ; how it was run: as §1
Aspergillus flavus [7] = assay: Antifungal activity against Aspergillus flavus at 1000 ug/ml after 72 hrs by agar diffusion method; assay type: functional; conditions: read-out: DIZ; how it was run: as §1
Aspergillus niger [8] = assay: Antifungal activity against Aspergillus niger at 1000 ug/ml after 72 hrs by agar diffusion method; assay type: functional; conditions: read-out: DIZ; how it was run: as §1
Bacillus subtilis [9] = assay: Antibacterial activity against Bacillus subtilis assessed as zone of inhibition at 1000 ug/ml after 24 hrs by agar diffusion method; assay type: functional; conditions: read-out: IZ; how it was run: as §2
Trichophyton rubrum [10] = assay: Antifungal activity against Trichophyton rubrum at 500 ug/ml after 72 hrs by agar diffusion method; assay type: functional; conditions: read-out: DIZ; how it was run: as §1
Pseudomonas aeruginosa [11] = assay: Antibacterial activity against Pseudomonas aeruginosa ATCC 27853 assessed as zone of inhibition at 1000 ug/ml after 24 hrs by agar diffusion method; assay type: functional; conditions: ATCC 27853, 24 h, read-out: IZ; how it was run: as §2
Nannizzia gypsea [12] = assay: Antifungal activity against Microsporum gypseum at 500 ug/ml after 72 hrs by agar diffusion method; assay type: functional; conditions: read-out: DIZ; how it was run: as §1
Bacillus subtilis [13] = assay: Antibacterial activity against Bacillus subtilis assessed as zone of inhibition at 500 ug/ml after 24 hrs by agar diffusion method; assay type: functional; conditions: read-out: IZ; how it was run: as §2
Escherichia coli [14] = assay: Antibacterial activity against Escherichia coli ATCC 25922 assessed as zone of inhibition at 500 ug/ml after 24 hrs by agar diffusion method; assay type: functional; conditions: ATCC 25922, 24 h, read-out: IZ; how it was run: as §2
Escherichia coli [15] = assay: Antibacterial activity against Escherichia coli ATCC 25922 assessed as zone of inhibition at 1000 ug/ml after 24 hrs by agar diffusion method; assay type: functional; conditions: ATCC 25922, 24 h, read-out: IZ; how it was run: as §2
Pseudomonas aeruginosa [16] = assay: Antibacterial activity against Pseudomonas aeruginosa ATCC 27853 assessed as zone of inhibition at 500 ug/ml after 24 hrs by agar diffusion method; assay type: functional; conditions: ATCC 27853, 24 h, read-out: IZ; how it was run: as §2
Aspergillus flavus [17] = assay: Antifungal activity against Aspergillus flavus at 500 ug/ml after 72 hrs by agar diffusion method; assay type: functional; conditions: read-out: DIZ; how it was run: as §1
Salmonella typhimurium [18] = assay: Antibacterial activity against Salmonella Typhimurium assessed as zone of inhibition at 500 ug/ml after 24 hrs by agar diffusion method; assay type: functional, Salmonella enterica subsp. enterica serovar Typhimurium; conditions: Salmonella enterica, read-out: IZ; how it was run: as §2
Aspergillus niger [19] = assay: Antifungal activity against Aspergillus niger at 500 ug/ml after 72 hrs by agar diffusion method; assay type: functional; conditions: read-out: DIZ; how it was run: as §1
Staphylococcus aureus [20] = assay: Antibacterial activity against Staphylococcus aureus assessed as zone of inhibition at 500 ug/ml after 24 hrs by agar diffusion method; assay type: functional; conditions: read-out: IZ; how it was run: as §2
Clostridium perfringens [21] = assay: Antibacterial activity against Clostridium perfringens assessed as zone of inhibition at 500 ug/ml after 24 hrs by agar diffusion method; assay type: functional; conditions: read-out: IZ; how it was run: as §3
Salmonella typhimurium [22] = assay: Antibacterial activity against Salmonella Typhimurium assessed as zone of inhibition at 1000 ug/ml after 24 hrs by agar diffusion method; assay type: functional, Salmonella enterica subsp. enterica serovar Typhimurium; conditions: Salmonella enterica, read-out: IZ; how it was run: as §2

Compound | zone of inhibition at 500 µg/mL (Candida albicans [1]) [mm] | zone of inhibition at 1000 µg/mL (Candida albicans [2]) [mm] | zone of inhibition at 1000 µg/mL (Staphylococcus aureus [3]) [mm] | zone of inhibition at 1000 µg/mL (Nannizzia gypsea [4]) [mm] | zone of inhibition at 1000 µg/mL (Clostridium perfringens [5]) [mm] | zone of inhibition at 1000 µg/mL (Trichophyton rubrum [6]) [mm] | zone of inhibition at 1000 µg/mL (Aspergillus flavus [7]) [mm] | zone of inhibition at 1000 µg/mL (Aspergillus niger [8]) [mm] | zone of inhibition at 1000 µg/mL (Bacillus subtilis [9]) [mm] | zone of inhibition at 500 µg/mL (Trichophyton rubrum [10]) [mm] | zone of inhibition at 1000 µg/mL (Pseudomonas aeruginosa [11]) [mm] | zone of inhibition at 500 µg/mL (Nannizzia gypsea [12]) [mm] | zone of inhibition at 500 µg/mL (Bacillus subtilis [13]) [mm] | zone of inhibition at 500 µg/mL (Escherichia coli [14]) [mm] | zone of inhibition at 1000 µg/mL (Escherichia coli [15]) [mm] | zone of inhibition at 500 µg/mL (Pseudomonas aeruginosa [16]) [mm] | zone of inhibition at 500 µg/mL (Aspergillus flavus [17]) [mm] | zone of inhibition at 500 µg/mL (Salmonella typhimurium [18]) [mm] | zone of inhibition at 500 µg/mL (Aspergillus niger [19]) [mm] | zone of inhibition at 500 µg/mL (Staphylococcus aureus [20]) [mm] | further results
COC(=O)/C=C1/C(=O)NC(=S)N1/N=C/c1c[nH]nc1-c1ccc(Cl)cc1Cl | 6 | 7 | 6 | 7 | 7 | 10 | 12 | 6 | 8 | 9 | 7 | 6 | 7 | 7 | 8 | 6 | 11 | 3 | 5 | 5 | zone of inhibition at 500 µg/mL (Clostridium perfringens [21]): 6 mm; zone of inhibition at 1000 µg/mL (Salmonella typhimurium [22]): 4 mm
COC(=O)/C=C1/C(=O)NC(=S)N1/N=C/c1c[nH]nc1-c1ccc(C)cc1 | 3 | 4 | 4 | 4 | 6 | 10 | 6 | 10 | 9 | 9 | 4 | 3 | 8 | 4 | 5 | 3 | 5 | 5 | 9 | 3 | zone of inhibition at 500 µg/mL (Clostridium perfringens [21]): 5 mm; zone of inhibition at 1000 µg/mL (Salmonella typhimurium [22]): 6 mm
CSc1ccc(-c2n[nH]cc2-c2nc(-c3ccccc3)c(-c3ccccc3)[nH]2)cc1 | 9 | 10 | 4 | 6 | 4 | 12 | 5 | 10 | 5 | 11 | 5 | 5 | 4 | 6 | 7 | 4 | 4 | 3 | 9 | 3 | zone of inhibition at 500 µg/mL (Clostridium perfringens [21]): 3 mm; zone of inhibition at 1000 µg/mL (Salmonella typhimurium [22]): 4 mm
COC(=O)/C=C1/C(=O)NC(=S)N1/N=C/c1c[nH]nc1-c1cc(Cl)sc1Cl | 5 | 6 | 7 | 6 | 12 | 13 | 10 | 6 | 8 | 12 | 9 | 5 | 7 | 8 | 9 | 8 | 9 | 9 | 5 | 6 | zone of inhibition at 500 µg/mL (Clostridium perfringens [21]): 11 mm; zone of inhibition at 1000 µg/mL (Salmonella typhimurium [22]): 10 mm
Clc1ccc(-c2n[nH]cc2-c2nc(-c3ccccc3)c(-c3ccccc3)[nH]2)c(Cl)c1 | 11 | 12 | 6 | 4 | 6 | 10 | 8 | 9 | 6 | 8 | 4 | 3 | 5 | 9 | 10 | 3 | 7 | 2 | 7 | 5 | zone of inhibition at 500 µg/mL (Clostridium perfringens [21]): 5 mm; zone of inhibition at 1000 µg/mL (Salmonella typhimurium [22]): 3 mm
OC(Cn1cncn1)(Cn1cncn1)c1ccc(F)cc1F [FLUCONAZOLE] | 21 | 22 | – | 15 | – | 24 | 22 | 20 | – | 22 | – | 14 | – | – | – | – | 21 | – | 18 | – | –
CN[C@@H]1[C@H](O[C@H]2[C@H](O[C@H]3[C@H](O)[C@@H](O)[C@H](N=C(N)N)[C@@H](O)[C@@H]3N=C(N)N)O[C@@H](C)[C@]2(O)C=O)O[C@@H](CO)[C@H](O)[C@H]1O [STREPTOMYCIN] | – | – | 15 | – | 17 | – | – | – | 21 | – | 13 | – | 11 | 10 | 16 | 9 | – | 17 | – | 10 | zone of inhibition at 500 µg/mL (Clostridium perfringens [21]): 16 mm; zone of inhibition at 1000 µg/mL (Salmonella typhimurium [22]): 18 mm
